Data published in PubChem BioAssay.
Calls of active or inactive are those of the source.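 The calls were made as follows, unless noted: active = viability at or below 30% in both replicate assays; inconclusive = viability at or below 30% in just one of the two assays; inactive = the rest.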

Experiments:
[1] = reducers of endogenous Her2 protein level, primary screen, SKBR3 breast tumor cells, AlphaScreen, ATP viability (AID 461;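 active = Her2 level under about 52% in both replicate screens, with viability over 70% of control, limit read from the data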;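 as to Her2 level: lower value means less Her2 protein in the cells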;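 as to viability: percent of carrier control wells set as 100% viability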); settings: 18-24 h, measured here: SKBR3 viability, ATP luminescence, at 10 µM
[2] = molecular target: Receptor tyrosine-protein kinase erbB-2 (Homo sapiens) (UniProt P04626); test: as above; settings: 18-24 h, at 10 µM, stronger effect = lower value
[3] = SK-BR-3 cell growth inhibitors, pilot screen, 24 h, human (AID 572;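 active = viability at or below 10% of carrier control in both of two separate runs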;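 also: compound exposure lasted between 18 and 24 h rather than exactly 24 h; 100% = carrier-treated control wells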); settings: SK-BR-3 viability, CellTiter-Glo luminescence, at 10 µM, stronger effect = lower value
[4] = HUVEC growth inhibition – cell-based, human, primary screen (AID 575); settings: HUVEC proliferation, CellTiter-Glo luminescence, 72 h; at 10 µM; stronger effect = lower value;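 also: 100% = median of untreated cell wells with 0.1% DMSO on each plate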
Summary of the method: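 System – primary HUVEC, no more than 12 passages · Medium – Low-serum (2% FBS) EBM, supplemented · Times – 72 h exposure, 37 °C, 5% CO2, 30 min RT equilibration · Measured by – luminescent ATP assay · Read-out – % viability relative to median vehicle-well signal on each plate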

[5] = growth inhibitors of H69AR lung tumor, primary screen, human, duplicate replicates (AID 580;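 active = viability at or under a set limit in both replicates, limit being median viability minus 3 SD, cut at about 48% in these data, passing the limit was not always enough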;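 also: 100% = mean luminescence of untreated wells and 0% = no signal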); settings: H69AR lung tumor cells viability, ATP luminescence, 72 h; at 10 µM; stronger effect = lower value
[6] = reversal of MRP1-mediated doxorubicin resistance, pilot screen, H69AR cells, doxorubicin co-treatment (AID 601;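 active = viability loss from added drug above about 55%, and viability with drug at most 40%, in both replicates, limit read from the data, passing the limit was not always enough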); settings: CellTiter-Glo, 72 h, at 10 µM; for differential viability (reversal): stronger effect = higher value
[7] = 384-well plate pilot, post-Golgi transport modulator project, inhibition of yeast transport mutant growth (AID 636; in the data active = inhibition above about 31%); settings: absorbance 615 nm, about 18 h, stronger effect = higher value
[8] = growth suppression of yeast trafficking mutant, preliminary HTS, modulators of trafficking downstream of Golgi apparatus project, 1536-format plate, OD 615 nm (AID 637; in the data active = inhibition above about 30%); settings: yeast transport mutant growth, absorbance 615 nm, 18 h; stronger effect = higher value
[9] = H69AR cells + 2 uM doxorubicin, measured here: viability with 2 uM doxorubicin, stronger effect = lower value
[10] = H69AR cells, compound alone cytotoxicity

Receptor tyrosine-protein kinase erbB-2 (Homo sapiens), sequence (P04626 whole entry, looked up): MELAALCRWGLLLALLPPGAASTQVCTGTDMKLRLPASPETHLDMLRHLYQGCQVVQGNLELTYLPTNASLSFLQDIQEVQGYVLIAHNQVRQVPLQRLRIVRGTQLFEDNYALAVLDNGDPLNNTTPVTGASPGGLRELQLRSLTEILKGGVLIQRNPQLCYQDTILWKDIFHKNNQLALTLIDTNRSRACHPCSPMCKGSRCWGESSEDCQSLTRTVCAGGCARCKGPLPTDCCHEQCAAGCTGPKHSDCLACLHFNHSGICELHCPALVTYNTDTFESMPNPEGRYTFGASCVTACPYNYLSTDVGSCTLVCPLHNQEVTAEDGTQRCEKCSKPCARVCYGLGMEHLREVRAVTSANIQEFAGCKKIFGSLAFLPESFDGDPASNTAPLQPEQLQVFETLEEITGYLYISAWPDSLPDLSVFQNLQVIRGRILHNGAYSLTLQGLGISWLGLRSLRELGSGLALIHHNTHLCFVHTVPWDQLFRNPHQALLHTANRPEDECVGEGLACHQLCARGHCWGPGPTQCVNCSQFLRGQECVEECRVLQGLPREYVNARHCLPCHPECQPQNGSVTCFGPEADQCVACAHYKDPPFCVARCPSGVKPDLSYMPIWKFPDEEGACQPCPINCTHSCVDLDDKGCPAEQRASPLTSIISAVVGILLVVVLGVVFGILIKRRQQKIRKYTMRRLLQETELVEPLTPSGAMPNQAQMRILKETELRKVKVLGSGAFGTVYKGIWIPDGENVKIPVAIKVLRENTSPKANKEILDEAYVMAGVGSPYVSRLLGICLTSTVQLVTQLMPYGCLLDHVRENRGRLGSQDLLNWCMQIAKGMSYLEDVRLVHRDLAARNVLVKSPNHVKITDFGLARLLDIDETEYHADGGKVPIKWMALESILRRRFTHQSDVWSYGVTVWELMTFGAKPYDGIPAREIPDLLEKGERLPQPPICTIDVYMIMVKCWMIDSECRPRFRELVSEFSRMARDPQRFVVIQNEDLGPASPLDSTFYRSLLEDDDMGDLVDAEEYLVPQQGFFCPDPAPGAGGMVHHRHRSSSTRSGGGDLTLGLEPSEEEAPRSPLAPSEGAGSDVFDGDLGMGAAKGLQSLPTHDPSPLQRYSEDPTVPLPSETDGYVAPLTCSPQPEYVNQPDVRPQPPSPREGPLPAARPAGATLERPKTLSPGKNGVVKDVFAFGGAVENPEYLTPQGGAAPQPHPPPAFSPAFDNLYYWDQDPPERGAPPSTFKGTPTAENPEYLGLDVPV

SMILES	viability [1] [%]	Her2 level [2]	viability [3]	viability [4]	viability [5]	differential viability (reversal) ([6]; H69AR cells + 2 uM doxorubicin)	viability [6, 9] [%]	viability [6, 10] [%]	inhibition [7]	inhibition [8]
COc1ccc(-c2cc(N3CCCC3)n3ncnc3n2)cc1	86	94.5% (inactive)	86% (inactive)	78.7% (inactive)	87.2% (inactive)	11.9% (inactive)	75.2	87.2	-5.27% (inactive)	-2.46% (inactive)
Cc1nnc(SC(=O)N2c3ccccc3Sc3ccccc32)s1	114	6.5% (active)	114% (inactive)	13.2% (active)	1.79% (active)	0.105% (inactive)	1.69	1.79	54% (active)	8.67% (inactive)
CCOC(=O)N1CCN(CC(=O)Nc2c(C(=O)OC)[nH]c3cccc(Cl)c23)CC1	102	97.5% (inactive)	102% (inactive)	91.9% (inactive)	86.6% (inactive)	-1.14% (inactive)	87.8	86.6	-6.08% (inactive)	8.5% (inactive)
O=S(CC(O)COCc1ccc(Cl)cc1)c1ccccn1 (stereo not given)	100	90.5% (inactive)	100% (inactive)	111% (inactive)	93% (inactive)	1.46% (inactive)	91.5	93	-1.95% (inactive)	-3.93% (inactive)
CCN1CCN(C(=O)c2cc3c(=O)n(C)c4ccccc4c3n2C)CC1	110	94% (inactive)	110% (inactive)	88.2% (inactive)	77.6% (inactive)	-9.27% (inactive)	86.9	77.6	0.4% (inactive)	-1.33% (inactive)
Cc1sc2nc(SCC(=O)N3CCN(CCO)CC3)n(-c3ccccc3)c(=O)c2c1C	118	99% (inactive)	118% (inactive)	78.3% (inactive)	88.1% (inactive)	0.935% (inactive)	87.2	88.1	0.65% (inactive)	-0.16% (inactive)
COc1ccc(OC)c(C(=O)CSc2nc3ncccc3[nH]2)c1	94	108% (inactive)	94% (inactive)	96.6% (inactive)	88.9% (inactive)	7.8% (inactive)	81.1	88.9	-1.17% (inactive)	12.5% (inactive)
CN(C)c1ccc(C=Nc2ccc(N(C)C)cc2)cc1	104	94% (inactive)	104% (inactive)	74.2% (inactive)	70.4% (inactive)	-7.71% (inactive)	78.1	70.4	-6.22% (inactive)	-6.23% (inactive)
CCOc1ccc(CCNC(=O)CCc2nc(-c3ccc(OC)cc3)no2)cc1OCC	86.5	104% (inactive)	86.5% (inactive)	81.9% (inactive)	94.3% (inactive)	-5.12% (inactive)	99.4	94.3	-1.05% (inactive)	3.17% (inactive)
CCOC(=O)CN1C2=NCCN2c2ccccc21	89.5	82% (inactive)	89.5% (inactive)	96.1% (inactive)	99% (inactive)	10.9% (inactive)	88.1	99	-2.63% (inactive)	-4% (inactive)
O=C(NCC1CCCO1)c1cccc(N2C(=O)C3C4C=CC(C4)C3C2=O)c1 (stereo not given)	110	94% (inactive)	110% (inactive)	98.4% (inactive)	100% (inactive)	10.3% (inactive)	89.8	100	-6.4% (inactive)	-9.84% (inactive)
CCOC(=O)C1=C(C)NC(=O)C(C#N)C1c1ccco1 (stereo not given)	104	85% (inactive)	104% (inactive)	92.6% (inactive)	90% (inactive)	-0.555% (inactive)	90.6	90	-4.8% (inactive)	-1.31% (inactive)
COC(=O)c1ccccc1NC(=O)Nc1cccs1	99.5	90.5% (inactive)	99.5% (inactive)	84.3% (inactive)	82.4% (inactive)	7.46% (inactive)	74.9	82.4	-3.73% (inactive)	0% (inactive)
COc1ccc(N2CCN(CCNS(=O)(=O)c3cccc4nsnc34)CC2)cc1	98	91% (inactive)	98% (inactive)	102% (inactive)	91.1% (inactive)	-2.98% (inactive)	94.1	91.1	-5.2% (inactive)	1.11% (inactive)
CC(Oc1ccccc1)C(=O)Nc1ccc(S(=O)(=O)NCC2CCCO2)cc1 (stereo not given)	89.5	94.5% (inactive)	89.5% (inactive)	101% (inactive)	98.7% (inactive)	4.12% (inactive)	94.6	98.7	-1.73% (inactive)	-5.71% (inactive)
COc1ccccc1NC(=O)CC(NCc1ccccc1)C(=O)O (stereo not given)	108	80% (inactive)	108% (inactive)	110% (inactive)	89.1% (inactive)	-2.06% (inactive)	91.2	89.1	-7.43% (inactive)	-3% (inactive)

SMILES	viability [1] [%]	Her2 level [2]	viability [3]	viability [4]	viability [5]	differential viability (reversal) ([6]; H69AR cells + 2 uM doxorubicin)	viability [6, 9] [%]	viability [6, 10] [%]	inhibition [7]	inhibition [8]
Cc1ccc(-c2nc(N)n(C(=O)c3cccnc3)n2)cc1	86.5	87.5% (inactive)	86.5% (inactive)	95.1% (inactive)	105% (inactive)	19.1% (inactive)	85.7	105	-3.08% (inactive)	0.33% (inactive)
Cc1oc(-c2ccccc2F)nc1CS(=O)(=O)CC(=O)N1CCCCCC1	99	108% (inactive)	99% (inactive)	101% (inactive)	100% (inactive)	13.4% (inactive)	87.1	100	1.07% (inactive)	-3.28% (inactive)
COc1ccc(N2C(=O)C3C4C=CC(C4)C3C2=O)nn1 (stereo not given)	104	106% (inactive)	104% (inactive)	99.6% (inactive)	99.2% (inactive)	17.4% (inactive)	81.8	99.2	-0.91% (inactive)	-4.59% (inactive)
COc1ccc(-c2nnn(CCc3nn[nH]n3)n2)cc1OC	119	98.5% (inactive)	119% (inactive)	96.9% (inactive)	95.5% (inactive)	-3.76% (inactive)	99.2	95.5	-3.6% (inactive)	9.18% (inactive)
COc1ccccc1C1C(C#N)=C(N)Oc2cc(C)n(Cc3ccccn3)c(=O)c21 (stereo not given)	108	133% (inactive)	108% (inactive)	93.9% (inactive)	90.2% (inactive)	-2.41% (inactive)	92.6	90.2	-0.66% (inactive)	-6.94% (inactive)
CCOC(=O)c1sc2nc(SCC#N)n(CCCN3CCCC3=O)c(=O)c2c1C	80.5	73% (inactive)	80.5% (inactive)	68% (inactive)	75.8% (inactive)	-8.2% (inactive)	84	75.8	-5% (inactive)	-1.48% (inactive)
COC(=O)c1nc(N)sc1-c1ccccc1	96	93% (inactive)	96% (inactive)	95.1% (inactive)	93.3% (inactive)	13.3% (inactive)	80	93.3	-6.13% (inactive)	1.43% (inactive)
O=C(COc1ccc2c(c1)OCO2)NC12CC3CC(CC(C3)C1)C2	89.5	93% (inactive)	89.5% (inactive)	75.2% (inactive)	80.8% (inactive)	-5.25% (inactive)	86	80.8	-5.07% (inactive)	-6.07% (inactive)
O=C(CSc1nc(O)cc(=O)n1-c1ccccc1)N1CCCCC1	100	77% (inactive)	100% (inactive)	80.8% (inactive)	98.8% (inactive)	2.4% (inactive)	96.4	98.8	-6.44% (inactive)	3.97% (inactive)
C/C(=C\C(=O)c1ccc(F)cc1)Nc1ccc(N2CCOCC2)cc1	89.5	97% (inactive)	89.5% (inactive)	114% (inactive)	90.9% (inactive)	1.85% (inactive)	89.1	90.9	-4.4% (inactive)	-0.65% (inactive)
CCn1c(SCC(=O)N2c3ccccc3CCc3ccccc32)nc2c1c(=O)n(C)c(=O)n2C	87.5	107% (inactive)	87.5% (inactive)	92.5% (inactive)	94.3% (inactive)	-1.58% (inactive)	95.8	94.3	-1.51% (inactive)	-6.98% (inactive)
Cc1cccc(-n2ncc3c(N)ncnc32)c1	94.5	83.5% (inactive)	94.5% (inactive)	51.3% (inactive)	98.3% (inactive)	17.7% (inactive)	80.6	98.3	-4.67% (inactive)	-1.31% (inactive)
Cc1csc(NC(=O)CCS(=O)(=O)c2ccc(Br)cc2)n1	99.5	96.5% (inactive)	99.5% (inactive)	82.5% (inactive)	73% (inactive)	-2.92% (inactive)	75.9	73	-0.81% (inactive)	22.7% (inactive)
CN(C)c1ccc(C(=O)OCC(=O)NC2CCCCC2)cc1	106	97% (inactive)	106% (inactive)	98.1% (inactive)	91.5% (inactive)	8.63% (inactive)	82.9	91.5	-5.6% (inactive)	5.81% (inactive)
CC1(C)Cc2noc(N)c2C(C)(C)N1OC(=O)c1cccs1	103	95.5% (inactive)	103% (inactive)	99.1% (inactive)	102% (inactive)	8.28% (inactive)	94.2	102	-4.08% (inactive)	-5.08% (inactive)
COc1ccc(S(=O)(=O)N(CCN2CCOCC2)Cc2cc(OC)ccc2OC)cc1	91	88.5% (inactive)	91% (inactive)	96.2% (inactive)	70% (inactive)	3.16% (inactive)	66.8	70	-3.25% (inactive)	-5.08% (inactive)
